In the EternaBench riboswitch data:

System: MS2 coat protein
Experiment: apparent Kd, MS2 coat protein; higher = weaker binding; RNA-MaP array; FMN 200 µM where present
Outline: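 Two titrations, one without ligand and one with constant ligand, were run with SNAP-549-labelled MS2 coat protein from 0.7 or 1.5 nM, doubling to 3 µM. The targets were designs transcribed by stalled E. coli RNA polymerase on Illumina sequencing-chip clusters, in 100 mM Tris-HCl pH 7.5, 80 mM KCl, 4 mM MgCl2, BSA, DTT, yeast tRNA and Tween-20. The apparent Kd is the median of filtered per-cluster binding-curve fits, with green signal normalised to red-channel RNA signal and control-cluster median Fmax.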

[1] = designed as: OFF switch for flavin mononucleotide, no ligand
[2] = ligand present: flavin mononucleotide, designed as: OFF switch for flavin mononucleotide
[3] = designed as: ON switch for flavin mononucleotide, no ligand
[4] = ligand present: flavin mononucleotide, designed as: ON switch for flavin mononucleotide

GGUACACAUGAGGAUCACCCAUGUCAGGAUAUCUGGAUACUCUUUAUUUUAGAUAUCCAGAGAAGGGACGUGCC
apparent Kd [1]: 30.8 nM
apparent Kd [2]: 40.9 nM

AAAAAACAUGAGGAUCACCCAUGUGAGGAUAUCUGUAUCCAAAAGGAAGUGUAGGAUCGGAGAAGGCACUAGGA
apparent Kd [1]: 53.9 nM
apparent Kd [2]: 83.2 nM

GCCAUCUCAUGAGGAUAUGCUCCCGUGUCGGGAGCAGAAGGCAUGUCAUAAGACAUGAGGAUCACCCAUGUAGUUAAGAUGGCA
apparent Kd [3]: 263 nM
apparent Kd [4]: 11.1 nM

UAUUUUAACUAAGGAUAUCUAUAAUAAUUUGAAACAUGAGGAUCACCCAUGUUCAUGGGUUUUUAAGAGAAGGUAGAUGAAUAA
apparent Kd [3]: 59.8 nM
apparent Kd [4]: 26.1 nM

GCGUCAGAAUUAAUUGUGACAUACAGAAGGCAAAAGUUAUGUUCAGACAUGAGGAUCACCCAUGUUGAGGAUAUGUAGAGAAUC
apparent Kd [1]: 8.27 nM
apparent Kd [2]: 7.1 nM

UGUUGUAUUACAGGAUAUCUAGUGUUUUUAUUUAGAGAAGGGUAUUCACAUGAGGAUCACCCAUGUAUAUACGAGGAAGUUGUG
apparent Kd [3]: 55.9 nM
apparent Kd [4]: 61.2 nM

UUUCGGAGCAGAGGAUAUUACAUGAGGAUCACCCAUGUAUGAACCAAUAGCUGGAAACAGCAAUGUAAGAAGGCUGCUCCGACA
apparent Kd [1]: 11.2 nM
apparent Kd [2]: 182 nM

UGUUGUAUUACAGGAUAUCUAUUGUUUUAAUUUAGAGAAGGGUAUUCACAUGAGGAUCACCCAUGUAUAUACGAGGAAGUUGUG
apparent Kd [3]: 54 nM
apparent Kd [4]: 61 nM

AACAAUCUAUCUGAGGAUAUCAUGAAAUAAACAUGAGGAUCACCCAUGUGCAGGAAAUCUGCAUAUGAGAAGGCAGAUAGAUUGA
apparent Kd [3]: 1340 nM
apparent Kd [4]: 56.1 nM

UCCUUAAGUUAGGAUAUCGAUUGCUAUAGCAGAUGAGAAGGAGCCACAUGAGGAUCACCCAUGUCCUCACCUAU
apparent Kd [1]: 180 nM
apparent Kd [2]: 214 nM

GUCAGCUCGUCAGGAUAUACAACACUGCUUCGGCAGUGUAUUAAGAUCACAUGAGGAUCACCCAUGUAGAAGGCACGAGCUGAU
apparent Kd [1]: 7.39 nM
apparent Kd [2]: 7.56 nM

CUUCUGUCAGGAUAUGCGAAUCGGCACUGGGUCAGUGGCGAGCAGAAGGGACAUGAGGAUCACCCAUGUAAAGU
apparent Kd [1]: 32.8 nM
apparent Kd [2]: 131 nM

AAGUUCUGAGGAUAUACAUAGAUUUACAUGAGGAUCACCCAUGUUCCUCUAUGUAUUAAUGUAGAAGGCAGAAGAA
apparent Kd [1]: 24.4 nM
apparent Kd [2]: 185 nM

CUCGUGUUAGGAUAUCGUGGCUGGGCUGGGACGUCCGAUGGCGAGAAGGGACAUGAGGAUCACCCAUGUAAAAC
apparent Kd [1]: 28.6 nM
apparent Kd [2]: 27.6 nM

AAAAAGUCAGGAUAUGUGAAAAAAAAAAAAAAAAAAAAAAAACAGAAGGGACAUGAGGAUCACCCAUGUAAAAA
apparent Kd [1]: 54.1 nM
apparent Kd [2]: 62.3 nM

AUAUCGUCAGGAUAUGCUAGUAAAUGUUUCAUUUCUUCAUAGCAGAAGGGACAUGAGGAUCACCCAUGUAAGUC
apparent Kd [1]: 37.6 nM
apparent Kd [2]: 39.6 nM

UGUUGUAUUACAGGAUAUCUAGUAUGUUUAUUUAGAGAAGGGUAUUCACAUGAGGAUCACCCAUGUAUAUACGAGGAAGUUGUG
apparent Kd [3]: 39.1 nM
apparent Kd [4]: 42.5 nM

CAUUAUUAUCGAGGAUAUCCUAUUGAAAUUCUGGGAGAAGGCGGACUCAACAUGAGGAUCACCCAUGUGGGACGGAUGCUAGGA
apparent Kd [1]: 18.5 nM
apparent Kd [2]: 15.4 nM

AAGAAACAUGAGGAUCACCCAUGUCAGGAUAUGCAAGACUGACGAAAGUCAGUCAAAAGCAGAAGGGACUAGAA
apparent Kd [1]: 57.2 nM
apparent Kd [2]: 76.6 nM

GCGUCAGAAUUAAUUGUGACAGGCAGAAGGCCAUAUUUCAUGUCAGACAUGAGGAUCACCCAUGUGGAGGAUAUGCAGUUACAC
apparent Kd [1]: 43.4 nM
apparent Kd [2]: 98.7 nM

AAGCUGCGCCAGAAGGGACCGACAUGAGGAUCACCCAUGUCCACAAGAGUCAGGAUAUGGCGUGGAGGCUCGUUUAUGUCCAAG
apparent Kd [3]: 13.1 nM
apparent Kd [4]: 5.44 nM

AAACAUGUCCGAGGAUAUCUGGAAACAUUUUCAAGAGAAGGCGGACAUGAGGAUCACCCAUGUCUCACCUCAUCAAAUCCAAGU
apparent Kd [1]: 8.24 nM
apparent Kd [2]: 30.2 nM

AACGCUAAAGGAUAUACAUGAGGAUCACCCAUGUUGAGGAAGGUUAGAUGAGGAGUAAGUAGAAGGUUAGACGA
apparent Kd [1]: 29.2 nM
apparent Kd [2]: 25.7 nM

AUUUAUGGCCAGAAGGACAUGAGGAUCACCCAUGUAGGAUAUGGACGAUUUUGCUCGGCGGCUUGUUUAGGAAGCACCGGUGGU
apparent Kd [3]: 10.7 nM
apparent Kd [4]: 6.85 nM

AGCGCGGUCUCGCAGGAUAUCCACAAUCCUACAUGAGGAUCACCCAUGUCGCUGCAGGAUAUUAGGGAGAAGGGUGAUGCCGCGC
apparent Kd [3]: 34.5 nM
apparent Kd [4]: 20.7 nM

UGUUGUUCAGGAUAUGAUGUAUAAUACAUGAGGAUCACCCAUGUAGAUCCUGAAUUGGCGUCAGAAGGGAAUGUUG
apparent Kd [1]: 19.3 nM
apparent Kd [2]: 21.9 nM

CUUUUGUGAGGAUAUUAGUAGUAUAUAAAUAAAAUUACUACUGAGAAGGCACAUGAGGAUCACCCAUGUUCCUC
apparent Kd [1]: 32.7 nM
apparent Kd [2]: 124 nM

GAGAAGAAGUUAGGAUAUUGGAUAGGGACGGAAUAAGAAGGAGCACAUACAUGAGGAUCACCCAUGUUAGAAGAAGAGAUCCUC
apparent Kd [1]: 545 nM
apparent Kd [2]: 253 nM

ACCUCACAUGAGGAUCACCCAUGUUAGGAUAUCUCGAUGCUCCACGGGCGGUAGCAUCAGAGAAGGAACGUGCU
apparent Kd [1]: 23.9 nM
apparent Kd [2]: 21.5 nM

GGACUGGACUAGAAGGGUGAUGCGCUCGCAGACACAGGAUAUAGUCACAUGAGGAUCACCCAUGUCGGUCCAAGUGAAGAAACU
apparent Kd [3]: 98.2 nM
apparent Kd [4]: 24.4 nM

UAUGGUAAAGUCAGGAUAUACGUACAUAAUUCUAGGUAGAAGGGACAUGAGGAUCACCCAUGUAUGGUAGUGUU
apparent Kd [1]: 73 nM
apparent Kd [2]: 84 nM

GGGUCAAUCUUUAGGUGGCGAGACUAGGAUAUGAGUGGUCCCACAUGAGGAUCACCCAUGUGUACUUAGAAGGAGUAGCGCCGU
apparent Kd [3]: 160 nM
apparent Kd [4]: 184 nM

AGAUCACAAAUUUGGGAUAGUAGUACAGAAGGCACGGAAGUACAUGAGGAUCACCCAUGUGUGGGUGAGGAUAUGUACUCACUA
apparent Kd [3]: 217 nM
apparent Kd [4]: 14 nM

UUUCCUGGAGGAUAUACAUGAGGAUCACCCAUGUGGUUCGGAUUAAGCGGCUUACGCGGUAGAAGGUUAGACUU
apparent Kd [1]: 108 nM
apparent Kd [2]: 85.1 nM

GCGAAUCAGUGAGGAUAUACAUAAAUUAUAACAGUAGAAGGCACAUACCUCAAGACAUGAGGAUCACCCAUGUGACAUAUCGCU
apparent Kd [1]: 258 nM
apparent Kd [2]: 488 nM

GGAGAGGUAGGAUAUGGAGCUUAGAACAUGAGGAUCACCCAUGUAGGACCACAUGAUUUGCCAGAAGGACCAGUCC
apparent Kd [1]: 421 nM
apparent Kd [2]: 558 nM

AUAUAUAUACAGAAGGUGCCAGCGAGAGCUGCACAUGAGGAUCACCCAUGUUGUCGGUGACGACGCAAGGAUAUGUAUAUAUAU
apparent Kd [3]: 27 nM
apparent Kd [4]: 7.62 nM

AUGCUUUAUGUAGGAUAUGCAUACGGUACGUAUGCAGAAGGACAUGAGGAUCACCCAUGUAAAUUAUUAUUACAUAUCAUACAU
apparent Kd [2]: 44 nM

UGAUAGGACAGAGGAUAUGCCGAUAGGAUCUACUAUCGAAGAAUCCUCACAUGAGGAUCACCCAUGUAGAAGGCUGUCCUAUCU
apparent Kd [1]: 23 nM
apparent Kd [2]: 140 nM

AUCGGCUGGCAGAAGGGCUAUGUGAUCCGGUUUUACAUGAGGAUCACCCAUGUAGCCUCGCGCUAGCAGGAUAUGCAACGGCUG
apparent Kd [3]: 175 nM
apparent Kd [4]: 40.4 nM

GCACGACAUGUAGGAUAUCGAGCGCCGGGCGCUCGAGAAGGACAUGAGGAUCACCCAUGUAUUCUGAGUGACCGAGGUCUGUGC
apparent Kd [1]: 72.9 nM
apparent Kd [2]: 594 nM

ACAUGAGGCGCAGGAUAUGCAACAUGAUGAGUAGCAGAAGGGUGACAACAUGAGGAUCACCCAUGUAACAUGAGGAUCACCCAU
apparent Kd [1]: 28.3 nM
apparent Kd [2]: 33.3 nM

UAGGUGUGAGGAUAUGGUAAAGAUAAAAUGAUGAAAGAACUCCAGAAGGCACAUGAGGAUCACCCAUGUAGAUG
apparent Kd [1]: 29.2 nM
apparent Kd [2]: 54.9 nM

GUAGCUAUCGGAGGAUAUUCAUACCGGAAACGGACAUGAGGAUCACCCAUGUGGCGAAAGCCUUGGAAGAAGGCCGAUAGCUAC
apparent Kd [3]: 4.08 nM
apparent Kd [4]: 3.56 nM

GGAUCUUGGGUCAGGAUAUGCUGAUAGUUAUGUCAGCAGAAGGGACAUGAGGAUCACCCAUGUGCUUGGUUUUG
apparent Kd [1]: 12.9 nM
apparent Kd [2]: 39.6 nM

CGUGCAUAUGUAGGAUAUGGUUAUCUAUGUCUAGUUACUAGACAUAGAUAACCAGAAGGACAUGAGGAUCACCCAUGUUGCACG
apparent Kd [1]: 12.8 nM
apparent Kd [2]: 24.2 nM

GUCGGAAACGACAAAAGUACCCGAGCAGAAGGGUGAAAACAUGAGGAUCACCCAUGUAAAUAAUCACAGGAUAUGCUCGGGUAC
apparent Kd [3]: 6.09 nM
apparent Kd [4]: 4.43 nM

AUCAGCUCGUCAGGAUAUACGUCACUGCGUCUGCAGUGUGGUAAGAUCACAUGAGGAUCACCCAUGUAGAAGGGACGAGCUGAU
apparent Kd [1]: 14.1 nM
apparent Kd [2]: 254 nM

CUCAAACAUGAGGAUCACCCAUGUGUUGUCAUGGGAGGAUAUCCAAGUUCGUUGUAGUCGGGAGAAGGCCUAUGUC
apparent Kd [3]: 213 nM
apparent Kd [4]: 41.1 nM

GGAUAGGCCAGAGGAUAUACGUGCUAGAGAUACUAGCAAAAUUUCCUCACAUGAGGAUCACCCAUGUAGAAGGCUGUCCUAUCG
apparent Kd [1]: 7.31 nM
apparent Kd [2]: 49.9 nM

UGGUACUAGGGAGGAUAUGGGAAGAUACAUGAGGAUCACCCAUGUCUAAGAAUGCCGAGAGGCAACUAGAAGGCCCUAGUACCU
apparent Kd [3]: 98.3 nM
apparent Kd [4]: 496 nM

CCUCGUCACAUUAACAUGAGGAUCACCCAUGUCAAAAGACAUGAGGAUAUGCAUCCUAAUUGGAUGCAGAAGGCAUGGACGAGG
apparent Kd [3]: 474 nM
apparent Kd [4]: 36.5 nM

CUAUAUAAUACCUCAUGUACAUGAGGAUCACCCAUGUUAACUAAGGAUAUAUAUAUAUUAAUAAUGUAGAAGGUAGUACUAUUU
apparent Kd [1]: 16 nM
apparent Kd [2]: 11.8 nM

GGAGCACAUAUAAACAUGAGGAUCACCCAUGUCAAAAGACAUGAGGAUAUGGAUCGGAAAACGAUCUAGAAGGCAUGGUGCUCC
apparent Kd [3]: 644 nM
apparent Kd [4]: 29.6 nM

AUUGGGACAUGAGGAUCACCCAUGUACGCAGUGGGUAGAUCACAGGAUAUGCGAAGUGUGUGAGAGCAGAAGGGUGAGUACUUA
apparent Kd [3]: 343 nM
apparent Kd [4]: 59.5 nM
